Data: ChEMBL document CHEMBL1129041, “Design of orally active dual inhibitors of neutral endopeptidase and angiotensin-converting enzyme with long duration of action” (J Med Chem, 1996)

Experiments:
[1] = molecular target: T1, Angiotensin-converting enzyme (Rattus norvegicus, UniProt P47820); assay: In vitro inhibition of rat angiotensin I converting enzyme
T1 sequence (P47820 whole entry): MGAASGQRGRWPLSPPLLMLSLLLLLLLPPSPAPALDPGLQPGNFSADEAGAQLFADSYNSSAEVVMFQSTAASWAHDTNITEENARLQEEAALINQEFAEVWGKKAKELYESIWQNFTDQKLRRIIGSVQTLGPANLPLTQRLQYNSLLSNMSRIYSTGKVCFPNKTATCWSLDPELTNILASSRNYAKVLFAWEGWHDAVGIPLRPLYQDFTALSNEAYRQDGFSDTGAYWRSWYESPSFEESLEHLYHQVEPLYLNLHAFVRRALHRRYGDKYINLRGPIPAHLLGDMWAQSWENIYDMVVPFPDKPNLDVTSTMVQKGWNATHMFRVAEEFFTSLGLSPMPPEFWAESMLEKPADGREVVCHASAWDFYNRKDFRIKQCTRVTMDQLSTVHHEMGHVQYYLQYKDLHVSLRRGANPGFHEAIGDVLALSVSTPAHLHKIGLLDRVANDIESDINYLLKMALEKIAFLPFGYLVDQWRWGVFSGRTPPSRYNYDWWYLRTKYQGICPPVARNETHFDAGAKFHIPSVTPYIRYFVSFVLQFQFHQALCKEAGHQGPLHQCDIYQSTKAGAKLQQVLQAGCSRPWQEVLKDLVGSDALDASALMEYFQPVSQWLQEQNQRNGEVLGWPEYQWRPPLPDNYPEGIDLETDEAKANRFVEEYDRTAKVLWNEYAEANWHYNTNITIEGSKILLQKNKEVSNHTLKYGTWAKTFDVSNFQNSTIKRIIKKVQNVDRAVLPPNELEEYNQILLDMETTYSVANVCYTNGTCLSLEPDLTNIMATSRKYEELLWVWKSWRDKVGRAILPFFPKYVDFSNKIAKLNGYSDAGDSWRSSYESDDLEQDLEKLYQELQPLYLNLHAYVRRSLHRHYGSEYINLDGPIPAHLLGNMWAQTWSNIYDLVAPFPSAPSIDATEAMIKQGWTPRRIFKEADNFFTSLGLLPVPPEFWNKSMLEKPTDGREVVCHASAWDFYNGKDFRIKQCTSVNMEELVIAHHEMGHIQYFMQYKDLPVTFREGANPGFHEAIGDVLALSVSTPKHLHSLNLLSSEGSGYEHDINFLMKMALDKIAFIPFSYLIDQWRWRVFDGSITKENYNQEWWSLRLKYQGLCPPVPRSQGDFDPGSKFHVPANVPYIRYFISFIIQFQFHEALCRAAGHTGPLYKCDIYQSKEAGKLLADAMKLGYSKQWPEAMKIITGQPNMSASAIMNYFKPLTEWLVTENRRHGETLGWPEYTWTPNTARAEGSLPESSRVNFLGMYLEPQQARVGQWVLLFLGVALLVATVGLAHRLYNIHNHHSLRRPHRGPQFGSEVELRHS
Procedure, shortened: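 ACE purified from rat testis, 0.02 pmol/100 µL final, preincubated 15 min at 37 °C with varying inhibitor in 50 mM Tris-HCl pH 8.0. N-Cbz-Phe-His-Leu added to 0.05 mM final, 15 min; stopped with 2 M NaOH. His-Leu measured fluorimetrically (ex 365, em 495 nm) against a His-Leu calibration curve. IC50 is the mean ± SEM of three experiments in triplicate.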

[2] = molecular target: T2, Angiotensin-converting enzyme (Mus musculus) (UniProt P09470); assay: (§1) In vivo percent inhibition activity against lung Angiotensin I converting enzyme 2 hr after oral administration of a dose of 2.6 x 10e-5 mol/kg; format: functional, organism-based
T2 sequence (whole entry): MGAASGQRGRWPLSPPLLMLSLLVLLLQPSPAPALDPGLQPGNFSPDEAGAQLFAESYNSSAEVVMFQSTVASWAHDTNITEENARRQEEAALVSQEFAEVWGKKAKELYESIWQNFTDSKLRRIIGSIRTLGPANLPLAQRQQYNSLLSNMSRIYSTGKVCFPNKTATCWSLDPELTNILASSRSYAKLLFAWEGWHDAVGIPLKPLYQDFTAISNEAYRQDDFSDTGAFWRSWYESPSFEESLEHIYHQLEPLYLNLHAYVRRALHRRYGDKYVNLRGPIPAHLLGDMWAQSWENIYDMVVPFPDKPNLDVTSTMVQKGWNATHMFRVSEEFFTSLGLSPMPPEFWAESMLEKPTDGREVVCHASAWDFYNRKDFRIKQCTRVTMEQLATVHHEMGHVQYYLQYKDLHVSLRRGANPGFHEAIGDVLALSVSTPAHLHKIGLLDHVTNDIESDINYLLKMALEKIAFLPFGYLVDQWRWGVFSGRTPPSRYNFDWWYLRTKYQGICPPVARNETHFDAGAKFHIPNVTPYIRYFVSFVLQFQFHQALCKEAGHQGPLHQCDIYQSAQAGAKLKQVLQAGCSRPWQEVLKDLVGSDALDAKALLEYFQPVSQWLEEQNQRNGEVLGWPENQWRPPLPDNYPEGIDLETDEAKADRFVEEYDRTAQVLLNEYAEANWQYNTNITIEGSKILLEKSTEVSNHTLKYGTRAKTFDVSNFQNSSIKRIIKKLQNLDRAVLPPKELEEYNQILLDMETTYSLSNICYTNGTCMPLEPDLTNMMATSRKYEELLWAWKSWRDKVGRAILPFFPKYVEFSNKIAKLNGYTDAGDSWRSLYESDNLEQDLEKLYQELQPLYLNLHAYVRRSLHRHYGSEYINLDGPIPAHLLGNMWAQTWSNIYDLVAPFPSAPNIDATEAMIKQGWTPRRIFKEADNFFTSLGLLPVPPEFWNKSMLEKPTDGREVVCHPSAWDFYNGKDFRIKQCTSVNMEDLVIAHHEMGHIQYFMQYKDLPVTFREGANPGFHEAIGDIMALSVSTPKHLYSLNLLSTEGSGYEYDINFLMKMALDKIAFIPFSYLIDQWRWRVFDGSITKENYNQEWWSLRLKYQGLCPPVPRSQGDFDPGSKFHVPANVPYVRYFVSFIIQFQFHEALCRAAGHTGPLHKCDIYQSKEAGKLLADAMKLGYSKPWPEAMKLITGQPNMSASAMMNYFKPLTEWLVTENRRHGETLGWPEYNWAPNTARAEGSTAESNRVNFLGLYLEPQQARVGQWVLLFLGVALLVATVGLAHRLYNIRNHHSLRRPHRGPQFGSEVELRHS
Procedure, shortened: (§2)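 Mice dosed orally in 10% ethanol/10% cremophor/80% water. At 2 h, [3H]trandaloprilate (0.5 µCi) given iv; 15 min later lungs homogenized at 4 °C in 50 mM Tris-HCl pH 8.0 with 1 mM NaCl, centrifuged, and radioactivity counted. Total binding from untreated mice; nonspecific binding from probe coinjected with 1000 equiv captopril.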

[3] = molecular target: T2, Angiotensin-converting enzyme (Mus musculus); assay: as §1; format: organism-based; procedure, shortened: as §2

SMILES	IC50 [1]	inhibition [2]	inhibition [3]
O=C(NCC(=O)N1[C@@H](c2ccccc2)CC[C@H]1C(=O)O)[C@@H](S)Cc1ccccc1	0.55 nM	63%	–
O=C(NCC(=O)N1[C@@H](c2cccc(O)c2)CC[C@H]1C(=O)O)[C@@H](S)Cc1ccc(O)cc1	0.7 nM	–	89%
O=C(NCC(=O)N1[C@@H](c2ccccc2O)CC[C@H]1C(=O)O)[C@@H](S)Cc1ccc(O)cc1	0.6 nM	82%	–
Cc1ccccc1[C@H]1CC[C@@H](C(=O)O)N1C(=O)CNC(=O)[C@@H](S)Cc1ccccc1	3.1 nM	57%	–

Second part, the compound after the results:

IC50 [1]	inhibition [2]	inhibition [3]	SMILES
2.5 nM	33%	–	Cc1ccc([C@H]2CC[C@@H](C(=O)O)N2C(=O)CNC(=O)[C@@H](S)Cc2ccc(O)cc2)cc1
6.8 nM	42%	–	Cc1ccc([C@H]2CC[C@@H](C(=O)O)N2C(=O)CNC(=O)[C@@H](S)Cc2ccccc2)cc1
5 nM	–	60%	Cc1ccccc1C1CC[C@@H](C(=O)O)N1C(=O)CNC(=O)[C@@H](S)Cc1ccc(O)cc1 (single isomer, unassigned)
